# Values joined by “and” are separate entries in the source; they are usually repeats but may differ in a detail not shown here. Identical values can stand only once.
# What was measured:
# [1] = tested on: MKN-45; test: Cytotoxicity activity against human stomach adenocarcinoma cell lines MKN-45by using MTT assay; type: functional, cell-based
# How it was run: (§1)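 Human stomach cancer lines in RPMI-1640 with 10% heat-inactivated FCS and penicillin/streptomycin, 37 °C, 5% CO2, seeded to stay in exponential growth. Compound added as 0.1–100.0 μg/mL solutions (stock, diluted 1:10 in well), triplicate, 4 days. MTT for 4 h, formazan dissolved in DMSO or acidified 2-propanol, read at 540 nm. IC50 from OD relative to control by probit analysis, ≥3 experiments.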
# [2] = tested on: KATO III stomach cancer cell line; test: Cytotoxicity activity against human stomach adenocarcinoma cell lines KATO-III by using MTT assay; type: functional, cell-based; how it was run: as §1
# [3] = tested on: NCI-N87; test: In vitro cytotoxicity activity against human stomach cancer cell lines NCI-N87; type: functional, cell-based; how it was run: as §1
# [4] = tested on: PC-9; test: Cytotoxicity activity against human non-small cell lung adenocarcinoma cell lines PC-9 by using MTT assay; type: functional, cell-based
# [5] = tested on: SNU-16; test: In vitro cytotoxicity activity against human stomach cancer cell lines SNU-16; type: functional, cell-based; how it was run: as §1
# [6] = tested on: PC-14; test: Cytotoxicity activity against human non-small cell lung adenocarcinoma cell lines PC-14 by using MTT assay; type: functional, cell-based
# [7] = tested on: SNU1; test: In vitro cytotoxicity activity against human stomach cancer cell lines SNU-1; type: functional, cell-based; how it was run: as §1
# [8] = tested on: SNU-5; test: In vitro cytotoxicity activity against human stomach cancer cell lines SNU-5; type: functional, cell-based; how it was run: as §1
# [9] = tested on: Mus musculus; test: The serum levels of creatinine in mice after a single intraperitoneal at dose 150 mg/kg on day 4; type: functional, organism-based; parameters: dose 150 mg/kg
# How it was run: (§2)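 Male ICR mice, single ip dose on day 0 in 0.5% carboxymethylcellulose sodium in water, six per group. Blood drawn from the posterior vena cava under anesthesia on days 1, 4, 8. Serum obtained by centrifugation (1500g, 10 min) and run on a biochemistry analyzer. Values are mean ± SE.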
# [10] = tested on: L1210; test: Antitumor activity against Cisplatin-Resistant L1210 Leukemia cells in mice at their respective dose at 50 mg/kg, ip, days; type: functional, organism-based; parameters: dose 50 mg/kg; details: Mus musculus
# How it was run: (§3)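 BDF1 male mice inoculated ip on day 0 with 1 × 10^6 viable (trypan blue-excluding) L1210 cells, or cisplatin-resistant L1210 cells, maintained by serial ip passage in DBA/2 mice. The resistant line came from continuous exposure to rising cisplatin and was passaged in DBA/2 mice given cisplatin 5 mg/kg ip on days 1 and 5. Drug ip on days 1, 5, 9; seven mice per dose; end day 50; %T/C from mean survival time.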
# [11] = tested on: L1210; test: Antitumor activity against L1210 Leukemia cells in mice at 12.5 mg/kg; type: functional, organism-based; parameters: dose 12.5 mg/kg; details: Mus musculus; how it was run: as §3
# [12] = tested on: L1210; test: Antitumor activity against Cisplatin-Resistant L1210 Leukemia cells in mice at their respective dose at 25 mg/kg, ip, days; type: functional, organism-based; parameters: dose 25 mg/kg; details: Mus musculus; how it was run: as §3
# [13] = Number of deaths/number of animals tested; out of 7 mouse; type: functional
# How it was run: (§4)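 L1210-bearing BDF1 mice (1 × 10^6 cells ip, day 0), seven per dose group, treated ip on days 1, 5 and 9. Toxic deaths counted per group. Cures are animals without gross evidence of tumor on day 50, when experiments ended.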
# [14] = tested on: L1210; test: Antitumor activity against L1210 Leukemia cells in mice at 50 mg/kg; type: functional, organism-based; parameters: dose 50 mg/kg; details: Mus musculus; how it was run: as §3
# [15] = tested on: L1210; test: Antitumor activity against L1210 Leukemia cells in mice at 6.25 mg/kg; type: functional, organism-based; parameters: dose 6.25 mg/kg; details: Mus musculus; how it was run: as §3
# [16] = tested on: L1210; test: Antitumor activity against L1210 (murine leukemia) cells in mice at 100 mg/kg i.p.; type: functional, organism-based; parameters: dose 100 mg/kg; details: Mus musculus; how it was run: as §3
# [17] = tested on: Mus musculus; test: The serum levels of creatinine in mice after a single intraperitoneal at dose 150 mg/kg on day1; type: functional, organism-based; parameters: dose 150 mg/kg; how it was run: as §2
# [18] = tested on: L1210; test: Antitumor activity against L1210 Leukemia cells in mice at 25 mg/kg; type: functional, organism-based; parameters: dose 25 mg/kg; details: Mus musculus; how it was run: as §3
# [19] = tested on: Mus musculus; test: The serum levels of blood urea nitrogen in mice after a single intraperitoneal at dose 150 mg/kg on day 4; type: functional, organism-based; parameters: dose 150 mg/kg; how it was run: as §2
# [20] = species on record: Mus musculus; test: Number of cures/number of animals tested; out of 7 mouse; type: functional, organism-based; how it was run: as §4
# [21] = tested on: Mus musculus; test: The serum levels of creatinine in mice after a single intraperitoneal at dose 150 mg/kg on day 8; type: functional, organism-based; parameters: dose 150 mg/kg; how it was run: as §2
# [22] = tested on: L1210; test: Antitumor activity against Cisplatin-Resistant L1210 Leukemia cells in mice at their respective dose at 100 mg/kg, ip, days; type: functional, organism-based; parameters: dose 100 mg/kg; details: Mus musculus; how it was run: as §3
# [23] = tested on: Mus musculus; test: The serum levels of blood urea nitrogen in mice after a single intraperitoneal at dose 150 mg/kg on day 8; type: functional, organism-based; parameters: dose 150 mg/kg; how it was run: as §2
# [24] = tested on: Mus musculus; test: The serum levels of blood urea nitrogen in mice after a single intraperitoneal at dose 150 mg/kg on day1; type: functional, organism-based; parameters: dose 150 mg/kg; how it was run: as §2
# [25] = species on record: Mus musculus; test: Number of toxic deaths/number of animals tested; type: functional, organism-based; how it was run: as §4
# [26] = tested on: L1210; test: Antitumor activity against Cisplatin-Resistant L1210 Leukemia cells in mice at their respective dose at 1.5 mg/kg, ip, days; type: functional, organism-based; parameters: dose 1.5 mg/kg; details: Mus musculus; how it was run: as §3
# [27] = tested on: Mus musculus; test: The serum levels of blood urea nitrogen in mice after a single intraperitoneal at dose 6.0 mg/kg on day 8; type: functional, organism-based; parameters: dose 6 mg/kg; how it was run: as §2
# [28] = tested on: Mus musculus; test: Antitumor activity against L1210 Leukemia cells in mice at their respective dose at 1.5 mg/kg, ip, days; type: functional, organism-based; parameters: dose 1.5 mg/kg; details: Leukemia cell; how it was run: as §3
# [29] = tested on: L1210; test: Antitumor activity against Cisplatin-Resistant L1210 Leukemia cells in mice at their respective dose at 3.1 mg/kg, ip, days; type: functional, organism-based; parameters: dose 3.1 mg/kg; details: Mus musculus; how it was run: as §3
# [30] = tested on: Mus musculus; test: The serum levels of blood urea nitrogen in mice after a single intraperitoneal at dose 6.0 mg/kg on day1; type: functional, organism-based; parameters: dose 6 mg/kg; how it was run: as §2
# [31] = tested on: Mus musculus; test: The serum levels of creatinine in mice after a single intraperitoneal at dose 6.0 mg/kg on day 8; type: functional, organism-based; parameters: dose 6 mg/kg; how it was run: as §2
# [32] = tested on: Mus musculus; test: Antitumor activity against L1210 Leukemia cells in mice at their respective dose at 3.1 mg/kg, ip, days; type: functional, organism-based; parameters: dose 3.1 mg/kg; details: Leukemia cell; how it was run: as §3
# [33] = tested on: Mus musculus; test: The serum levels of creatinine in mice after a single intraperitoneal at dose 6.0 mg/kg on day 4; type: functional, organism-based; parameters: dose 6 mg/kg; how it was run: as §2
# [34] = tested on: Mus musculus; test: The serum levels of blood urea nitrogen in mice after a single intraperitoneal at dose 6.0 mg/kg on day 4; type: functional, organism-based; parameters: dose 6 mg/kg; how it was run: as §2
# [35] = tested on: Mus musculus; test: The serum levels of creatinine in mice after a single intraperitoneal at dose 6.0 mg/kg on day1; type: functional, organism-based; parameters: dose 6 mg/kg; how it was run: as §2
sequence,measurement,setting,value
CARBOPLATIN [listing 1 of 2 here],IC50,[1],6.4 µg/mL
same,IC50,[2],10.5 µg/mL
same,IC50,[3],153.38 µg/mL
same,IC50,[4],19 µg/mL
same,IC50,[5],34.02 µg/mL
same,IC50,[6],5.8 µg/mL
same,IC50,[7],37.78 µg/mL
same,IC50,[8],10.75 µg/mL
CARBOPLATIN [listing 2 of 2 here],Creatinine,[9],0.19 mg 100ml-1
same,T/C,[10],132%
same,T/C,[11],125%
same,T/C,[12],98%
same,Ratio,[13],2
same,T/C,[14],196%
same,T/C,[15],107%
same,T/C,[16],197%
same,Creatinine,[17],0.25 mg 100ml-1
same,T/C,[18],148%
same,BUN,[19],21.1 mg 100ml-1
same,Ratio,[20],1 and 2
same,Creatinine,[21],0.31 mg 100ml-1
same,T/C,[22],81%
same,BUN,[23],28.6 mg 100ml-1
same,BUN,[24],24.4 mg 100ml-1
same,Ratio,[25],1
CISPLATIN [listing 1 of 2 here],IC50,[1],0.51 µg/mL
same,IC50,[2],0.83 µg/mL
same,IC50,[3],13.73 µg/mL
same,IC50,[4],1.03 µg/mL
same,IC50,[5],2.83 µg/mL
same,IC50,[6],0.77 µg/mL
same,IC50,[7],2.9 µg/mL
same,IC50,[8],1.29 µg/mL
CISPLATIN [listing 2 of 2 here],T/C,[15],82%
same,T/C,[26],86%
same,BUN,[27],32.5 mg 100ml-1
same,T/C,[28],142%
same,T/C,[29],109%
same,BUN,[30],24.8 mg 100ml-1
same,Creatinine,[31],0.4 mg 100ml-1
same,T/C,[32],167%
same,Creatinine,[33],0.28 mg 100ml-1
same,BUN,[34],43.1 mg 100ml-1
same,Ratio,[25],5 and 2
same,Creatinine,[35],0.26 mg 100ml-1

# — ChEMBL document CHEMBL1127511, “Synthesis and antitumor activity of a series of [2-substituted-4,5-bis(aminomethyl)-1,3-dioxolane]platinum(II) complexes” (J Med Chem, 1994)
